Measured values from ChEMBL document CHEMBL3124806, “Imidazopyridine-fused [1,3]-diazepinones: synthesis and antiproliferative activity” (Eur J Med Chem, 2014).

What was measured:
Format in all cases: functional
[1] = test system: MDA-MB-231; test: Cytotoxicity against human MDA-MB-231 cells assessed as cell growth at 10 uM after 48 hrs by SRB assay relative to untreated control; details: MDA-MB-231, 48 h, read-out: Activity
In short: (§1)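 NCI-60 one-dose screen: each agent added at 10 µM, cultures incubated 48 h. Endpoint by sulforhodamine B protein-binding dye read spectrophotometrically; growth expressed as percent of untreated control cells.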

[2] = test system: DU-145; test: Cytotoxicity against human DU145 cells assessed as cell growth at 10 uM after 48 hrs by SRB assay relative to untreated control; details: DU-145, 48 h, read-out: Activity
In short: (§2)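 NCI-60 panel screen at a single concentration of 10 μM with 48 h incubation. Cell density measured by sulforhodamine B protein-binding dye and read spectrophotometrically. Growth expressed as percent of untreated control cells.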

[3] = test system: PC-3; test: Cytotoxicity against human PC3 cells assessed as cell growth at 10 uM after 48 hrs by SRB assay relative to untreated control; details: PC-3, 48 h, read-out: Activity; in short: as §1
[4] = Cytotoxicity against human UO31 cells assessed as cell growth at 10 uM after 48 hrs by SRB assay relative to untreated control; details: UO-31, 48 h, read-out: Activity
In short: (§3)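 NCI-60 single-dose screen. Compounds were added to the cultures at 10 μM and incubated for 48 h. The end point was sulforhodamine B protein staining read spectrophotometrically. Growth is reported as percent of untreated control cells.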

[5] = test system: TK-10; test: Cytotoxicity against human TK10 cells assessed as cell growth at 10 uM after 48 hrs by SRB assay relative to untreated control; details: TK-10, 48 h, read-out: Activity; in short: as §3
[6] = test system: RXF 393; test: Cytotoxicity against human RXF393 cells assessed as cell growth at 10 uM after 48 hrs by SRB assay relative to untreated control; details: RXF 393, 48 h, read-out: Activity; in short: as §1
[7] = test system: CAKI-1; test: Cytotoxicity against human Caki1 cells assessed as cell growth at 10 uM after 48 hrs by SRB assay relative to untreated control; details: CAKI-1, 48 h, read-out: Activity; in short: as §2
[8] = test system: A498; test: Cytotoxicity against human A498 cells assessed as cell growth at 10 uM after 48 hrs by SRB assay relative to untreated control; details: A498, 48 h, read-out: Activity; in short: as §2
[9] = test system: OVCAR-8; test: Cytotoxicity against human OVCAR8 cells assessed as cell growth at 10 uM after 48 hrs by SRB assay relative to untreated control; details: OVCAR-8, 48 h, read-out: Activity; in short: as §1
[10] = Cytotoxicity against human OVCAR4 cells assessed as cell growth at 10 uM after 48 hrs by SRB assay relative to untreated control; details: OVCAR-4, 48 h, read-out: Activity; in short: as §1
[11] = test system: OVCAR-3; test: Cytotoxicity against human OVCAR3 cells assessed as cell growth at 10 uM after 48 hrs by SRB assay relative to untreated control; details: OVCAR-3, 48 h, read-out: Activity; in short: as §1
[12] = test system: IGROV-1; test: Cytotoxicity against human IGROV1 cells assessed as cell growth at 10 uM after 48 hrs by SRB assay relative to untreated control; details: IGROV-1, 48 h, read-out: Activity; in short: as §2
[13] = Cytotoxicity against human UACC257 cells assessed as cell growth at 10 uM after 48 hrs by SRB assay relative to untreated control; details: UACC-257, 48 h, read-out: Activity; in short: as §3
[14] = test system: SK-MEL-28; test: Cytotoxicity against human SK-MEL-28 cells assessed as cell growth at 10 uM after 48 hrs by SRB assay relative to untreated control; details: SK-MEL-28, 48 h, read-out: Activity; in short: as §3
[15] = test system: MDA-MB-435; test: Cytotoxicity against human MDA-MB-435 cells assessed as cell growth at 10 uM after 48 hrs by SRB assay relative to untreated control; details: MDA-MB-435, 48 h, read-out: Activity; in short: as §1
[16] = test system: LOX IMVI; test: Cytotoxicity against human LOXIMVI cells assessed as cell growth at 10 uM after 48 hrs by SRB assay relative to untreated control; details: read-out: Activity; in short: as §2
[17] = test system: SNB-75; test: Cytotoxicity against human SNB75 cells assessed as cell growth at 10 uM after 48 hrs by SRB assay relative to untreated control; details: SNB-75, 48 h, read-out: Activity; in short: as §3
[18] = test system: SF-295; test: Cytotoxicity against human SF295 cells assessed as cell growth at 10 uM after 48 hrs by SRB assay relative to untreated control; details: SF-295, 48 h, read-out: Activity; in short: as §1
[19] = test system: SF-268; test: Cytotoxicity against human SF268 cells assessed as cell growth at 10 uM after 48 hrs by SRB assay relative to untreated control; details: SF-268, 48 h, read-out: Activity; in short: as §1
[20] = test system: SW-620; test: Cytotoxicity against human SW620 cells assessed as cell growth at 10 uM after 48 hrs by SRB assay relative to untreated control; details: SW-620, 48 h, read-out: Activity; in short: as §3
[21] = test system: KM12; test: Cytotoxicity against human KM12 cells assessed as cell growth at 10 uM after 48 hrs by SRB assay relative to untreated control; details: KM12, 48 h, read-out: Activity; in short: as §2
[22] = test system: HCT-116; test: Cytotoxicity against human HCT116 cells assessed as cell growth at 10 uM after 48 hrs by SRB assay relative to untreated control; details: HCT-116, 48 h, read-out: Activity; in short: as §2
[23] = test system: HCC 2998; test: Cytotoxicity against human HCC2998 cells assessed as cell growth at 10 uM after 48 hrs by SRB assay relative to untreated control; details: HCC 2998, 48 h, read-out: Activity; in short: as §2
[24] = test system: COLO 205; test: Cytotoxicity against human COLO205 cells assessed as cell growth at 10 uM after 48 hrs by SRB assay relative to untreated control; details: COLO 205, 48 h, read-out: Activity; in short: as §2
[25] = test system: NCI-H460; test: Cytotoxicity against human NCI-H460 cells assessed as cell growth at 10 uM after 48 hrs by SRB assay relative to untreated control; details: NCI-H460, 48 h, read-out: Activity; in short: as §1
[26] = test system: NCI-H226; test: Cytotoxicity against human NCI-H226 cells assessed as cell growth at 10 uM after 48 hrs by SRB assay relative to untreated control; details: NCI-H226, 48 h, read-out: Activity; in short: as §1
[27] = test system: HOP-92; test: Cytotoxicity against human HOP92 cells assessed as cell growth at 10 uM after 48 hrs by SRB assay relative to untreated control; details: HOP-92, 48 h, read-out: Activity; in short: as §2
[28] = test system: HOP-62; test: Cytotoxicity against human HOP62 cells assessed as cell growth at 10 uM after 48 hrs by SRB assay relative to untreated control; details: HOP-62, 48 h, read-out: Activity; in short: as §2
[29] = test system: SR; test: Cytotoxicity against human SR cells assessed as cell growth at 10 uM after 48 hrs by SRB assay relative to untreated control; details: read-out: Activity; in short: as §3
[30] = test system: RPMI-8226; test: Cytotoxicity against human RPMI8226 cells assessed as cell growth at 10 uM after 48 hrs by SRB assay relative to untreated control; details: RPMI-8226, 48 h, read-out: Activity; in short: as §1
[31] = test system: K562; test: Cytotoxicity against human K562 cells assessed as cell growth at 10 uM after 48 hrs by SRB assay relative to untreated control; details: K562, 48 h, read-out: Activity; in short: as §2

| SMILES | growth at 10 µM [1] | growth at 10 µM [2] | growth at 10 µM [3] | growth at 10 µM [4] | growth at 10 µM [5] | growth at 10 µM [6] | growth at 10 µM [7] | growth at 10 µM [8] | growth at 10 µM [9] | growth at 10 µM [10] | growth at 10 µM [11] | growth at 10 µM [12] | growth at 10 µM [13] | growth at 10 µM [14] | growth at 10 µM [15] | growth at 10 µM [16] | growth at 10 µM [17] | growth at 10 µM [18] | growth at 10 µM [19] | growth at 10 µM [20] | also measured |
| --- | --- | --- | --- | --- | --- | --- | --- | --- | --- | --- | --- | --- | --- | --- | --- | --- | --- | --- | --- | --- | --- |
| Cc1ccc(C2=Nc3nc4ccccn4c3C(=O)[C@@H]3CCCN23)cc1 | 93.8% | 97.4% | 81.9% | 80.3% | 110% | 85.2% | 91.8% | 68.5% | 98.1% | 98.2% | 96.7% | 99.7% | 98.8% | 108% | 91.1% | 87.4% | 90% | 96.7% | 88% | 101% | growth at 10 µM [21]: 98.6%; growth at 10 µM [22]: 94%; growth at 10 µM [23]: 99.4%; growth at 10 µM [24]: 94.4%; growth at 10 µM [25]: 102%; growth at 10 µM [26]: 86.5%; growth at 10 µM [27]: 78.3%; growth at 10 µM [28]: 82.9%; growth at 10 µM [29]: 88.5%; growth at 10 µM [30]: 105%; growth at 10 µM [31]: 104% |
| Cc1ccc(C2=Nc3nc4ccccn4c3C(=O)[C@H](C)N2)cc1 | 79.7% | 112% | 72.9% | 45.9% | 96% | 105% | 86.1% | 99.1% | 93.8% | 88.7% | 90.4% | 70.9% | 90.3% | 88.9% | 25.7% | 88.6% | 68% | 87.4% | 99.7% | 82.3% | growth at 10 µM [21]: 70.3%; growth at 10 µM [22]: 91.1%; growth at 10 µM [23]: 104%; growth at 10 µM [24]: 80.4%; growth at 10 µM [25]: 94.5%; growth at 10 µM [26]: 80.5%; growth at 10 µM [27]: 66.3%; growth at 10 µM [28]: 62.9%; growth at 10 µM [29]: 42.2%; growth at 10 µM [30]: 88.6%; growth at 10 µM [31]: 47.1% |
| Cc1ccc(C2=Nc3nc4ccccn4c3C(=O)[C@H](Cc3ccccc3)N2)cc1 | 93.7% | 117% | 80.7% | 77% | 135% | 95.7% | 76.8% | 101% | 92.9% | 102% | 99.3% | 89.1% | 91.1% | 109% | 46.8% | 85.8% | 80.2% | 84% | 97.4% | 102% | growth at 10 µM [21]: 92.9%; growth at 10 µM [22]: 94.3%; growth at 10 µM [23]: 106%; growth at 10 µM [24]: 113%; growth at 10 µM [25]: 103%; growth at 10 µM [26]: 88.2%; growth at 10 µM [27]: 88.3%; growth at 10 µM [28]: 75.9%; growth at 10 µM [29]: 89.7%; growth at 10 µM [30]: 107%; growth at 10 µM [31]: 87.9% |
| Cc1ccccc1C1=Nc2nc3ccccn3c2C(=O)[C@H](Cc2ccccc2)N1 | 104% | 113% | 89.4% | 80.6% | 138% | 105% | 88.8% | 98.2% | 92.8% | 98.7% | 108% | 108% | 87.3% | 113% | 98.8% | 91.7% | 70.8% | 96.5% | 104% | 103% | growth at 10 µM [21]: 108%; growth at 10 µM [22]: 86.9%; growth at 10 µM [23]: 99.9%; growth at 10 µM [24]: 107%; growth at 10 µM [25]: 103%; growth at 10 µM [26]: 99%; growth at 10 µM [27]: 90.5%; growth at 10 µM [28]: 93.4%; growth at 10 µM [29]: 122%; growth at 10 µM [30]: 98.4%; growth at 10 µM [31]: 113% |
